# Screening data deposited in PubChem BioAssay by several laboratories.
# Hits are enriched below; roughly 1.6% of the tested compounds scored in any of these assays.
# ASAP1 GAP inh: blocks human ASAP1-stimulated Arf1 GTP hydrolysis; inhibition, % at 16.5 µM; GDP FP detection; 0.19% of 360,000 active; AID 624377; in the data active means inhibition above about 25%;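 further: 0% = vehicle with enzyme and substrate and 100% = no enzyme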
# Target sequence (Q9ULH1 325-724 limits assumed): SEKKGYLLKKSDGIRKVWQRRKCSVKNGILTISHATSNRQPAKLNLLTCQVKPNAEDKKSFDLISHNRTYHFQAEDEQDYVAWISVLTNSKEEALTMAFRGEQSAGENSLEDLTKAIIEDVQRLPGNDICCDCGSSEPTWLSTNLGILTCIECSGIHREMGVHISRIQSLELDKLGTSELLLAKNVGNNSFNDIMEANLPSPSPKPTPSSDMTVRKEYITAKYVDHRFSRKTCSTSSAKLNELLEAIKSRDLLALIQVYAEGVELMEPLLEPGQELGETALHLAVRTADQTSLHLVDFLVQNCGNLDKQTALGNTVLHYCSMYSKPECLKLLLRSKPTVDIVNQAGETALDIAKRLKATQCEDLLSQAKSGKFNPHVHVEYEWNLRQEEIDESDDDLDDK
# Cardio protect: protects H9c2 cardiomyocytes from peroxide injury. H2O2 injury protection, ATPLite, 2 h. protection from H2O2 cell death, % at 20 µM. 0.63% of 360,000 active;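 active means compounds giving at least 50% protection of heart cells from peroxide-induced death in the single-dose screen, raw or plate-pattern-corrected value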;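 further: 0% = DMSO wells with peroxide and 100% = DMSO wells without peroxide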
# ARFGAP1 inh: rat ARFGAP1 inhibition; AID 651572; inhibition, % at 16.5 µM; 0.26% of 360,000 active; Arfgap1-stimulated ARF1 GTP hydrolysis, GDP FP detection;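 active means inhibition above a per-plate limit, mean inhibition of low control wells plus 3 SD, cut at about 25% in these data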;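 further: 0% = DMSO wells with enzyme and 100% = wells lacking Arfgap1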
# Target sequence (Q62848 1-136 limits assumed): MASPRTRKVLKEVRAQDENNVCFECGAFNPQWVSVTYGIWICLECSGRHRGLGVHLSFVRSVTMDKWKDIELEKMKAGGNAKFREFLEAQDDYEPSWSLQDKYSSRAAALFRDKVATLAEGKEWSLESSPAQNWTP
#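 Repeats: one replicate per compound; assay system: rat Arfgap1 catalytic domain, aa 1-136; times: enzyme reaction 120 min at 25 °C after 20 min preincubation; detection: FP of antibody-bound GDP Alexa 633 tracer, ex 620/em 688 nm; benchmarks: high control wells lacking Arfgap1, low control full reaction with DMSO; reagent: human ARF1(Δ1-17)-GTP substrate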
# Neddylation inh: inhibitors of human cullin neddylation | TR-FRET cullin neddylation, biochemical | inhibition, % at 25 µM | 0.58% of 360,000 active; in the data active means inhibition above about 36%
# Neddyl inh conf: confirmation of human cullin neddylation inhibitors | shares compounds with Neddylation inh | TR-FRET cullin neddylation biochemical assay | calls only at 25 µM | 13% of 1,800 active | AID 652217; in the data active means inhibition above about 40%;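 further: neddylation substrate is the cullin 1 ring ligase complex with SKP2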
# An asterisk follows results filed as active; i = inactive; · = not tested or not shown; + = active, no number.
SMILES,ASAP1 GAP inh,Cardio protect,ARFGAP1 inh,Neddylation inh,Neddyl inh conf
NS(=O)(=O)c1ccc2c(c1)C(=NO)c1cc(S(N)(=O)=O)ccc1-2,-2,2,12,19,·
COc1ccc(-c2ccc(C(=O)NC3CCCCC3)c3occc23)c(C)c1,0,-13,-14,40*,i
C=CCn1c(-c2ccc(OC)cc2)csc1=Nc1c(C)n(C)n(-c2ccccc2)c1=O,4,-9,-4,2,·
CC(=O)c1sc(-c2ccc(F)cc2)cc1NS(=O)(=O)c1ccccc1,-5,0,7,41*,i
NCCNC(=O)c1c(NC(=O)c2ccccc2)sc2c1CCCC2,0,27,-3,46*,i
CN(C(=O)NC1CCCCC1)[C@H]1C[C@H]2c3[nH]c4ccccc4c3CCN2C(=O)[C@H]1CO,1,-4,-9,·,·
CN(C)c1ccc2c(=O)c3ccccc3oc2n1,-8,-11,-7,40*,i
COc1ccc2[nH]c3c(C)c4ccncc4c(C)c3c2c1,0,2,3,42*,·
CCC(C)N(C(=O)COC(=O)Cc1n[nH]c(=O)c2ccccc12)C1CCS(=O)(=O)C1 (stereo not drawn),-5,60*,-5,5,·
CCOC(=O)c1ccc(Nc2ccc(-c3ccc(OC)c(OC)c3)nn2)cc1,10,4,-6,-5,·
COc1ccc2cc(/C(C)=N/NC(=O)C3CC3)ccc2c1,-2,-15,12,43*,i
CCOC(=O)CC1(O)CSc2nc(N)cc(=O)n21 (stereo not drawn),-1,·,4,·,·
COc1cc(NC(=O)c2cccc3c(-c4cnn(C)c4)coc23)cc(OC)c1OC,21,64*,18,24,·
COc1ccc(C=O)cc1CSc1ccccn1,-14,9,1,4,·
CCOC(=O)N1CCN(C(=O)C[C@@H]2C[C@@]3(C(=O)OCC)CCC=C3N(Cc3ccco3)C2=O)CC1,9,·,10,-1,·
CCOC(=O)C1CCCN(c2nc3ccccc3nc2NS(=O)(=O)c2ccc(C)cc2)C1 (stereo not drawn),-4,-7,-2,46*,+
CC1(C(=O)NC2CCCCCC2)CCN1C(=O)Cc1ccc(-c2ccccc2)cc1 (stereo not drawn),1,-17,6,2,·
C[C@H](c1ccccc1)N1C[C@@H](COCc2ccccc2)Oc2cccc(N3CCCCC3)c2S1(=O)=O,-1,·,8,·,·
COc1ccccc1-c1cc2nc(-c3ccccc3)cc(N3CCN(C(=O)c4ccoc4)CC3)n2n1,-12,50*,9,-4,·
COc1ccc(-c2ccc(C(=O)NCc3ccc(C(F)(F)F)cc3)c3occc23)c(C)c1,-5,-21,5,40*,i
Cc1nc(-c2cccs2)sc1C(=O)NN,-9,1,-3,-9,·
COc1ccc2nc(NC(=O)c3cc(C)oc3C)sc2c1,-1,-19,6,21,·
CCCn1c(C)cc(/C=C(\C#N)C(=O)OCC(=O)Nc2cccc(S(N)(=O)=O)c2)c1C,19,-11,-4,63*,i
C/C(=N\NC(=O)c1cc(Br)ccc1O)c1cccc(NC(=O)c2ccccc2F)c1,4,16,-3,54*,i
COC(=O)[C@]12C[C@H](CC(=O)NCC34CC5CC(CC(C5)C3)C4)C(=O)N(CCC3=CCCCC3)C1=C[C@H](COCc1ccccc1)O[C@@H]2C,2,·,-3,·,·
SMILES,ASAP1 GAP inh,Cardio protect,ARFGAP1 inh,Neddylation inh,Neddyl inh conf
CCOC(=O)c1oc2ccccc2c1NC(=O)c1ccc2c(c1)OCO2,-3,-6,8,8,·
CC(=O)Nc1ccc(NC(=O)c2cc(=O)c3ccccc3o2)cc1,4,22,2,-38,·
CCN(CCC#N)c1ccc(/C=N/Nc2nc(C)cc(=O)[nH]2)c(C)c1,5,6,13,41*,i
CCCCCCCCN1C(=O)[C@@H](CC(=O)N2CCCCC2)C[C@@]2(C(=O)OC)C1=C[C@H](C(C)(C)C)O[C@@H]2C,-12,·,11,·,·
Cc1ccsc1/C=N/Nc1nc(Cl)c(Cl)cc1Cl,10,1,1,39*,i
Cn1cc(CC(=O)Nc2ccc(Nc3cccnc3)cc2)c2ccccc21,6,·,9,·,·
C=CCN=C1NC(c2ccc(F)cc2)C(C(=O)OC)=C(C)N1C (stereo not drawn),2,·,-7,·,·
CCOc1ccc(CC(=O)Nc2c(C(=O)Nc3ccccc3)oc3ccccc23)cc1OCC,-8,14,0,·,·
COc1cccc(Nc2nc(N)c([N+](=O)[O-])c(N3CCOCC3)n2)c1,-4,18,-2,-10,·
CCCCCCCCN1C(=O)[C@@H](CC(=O)NCC23CC4CC(CC(C4)C2)C3)C[C@@]2(C(=O)OC)C1=C[C@H](C(C)(C)C)O[C@@H]2C,1,·,-2,·,·
COc1ccccc1-c1ccc2nnc(SC)n2n1,-6,9,9,43*,i
Cc1ccn2c(=O)nc(SCC(=O)c3ccccc3)nc2c1,-15,-1,14,8,·
COc1ccccc1NC(=O)COC(=O)c1cc(C)oc1C,0,0,12,-3,·
C=CC[C@@H](CC(=O)NCCO)C(=O)NC[C@H](OC(=O)[C@@H](CC=C)Cc1ccc(F)cc1)c1ccccc1,-4,70*,1,-7,·
Cc1cccc(C=Nc2ccc3c4c(cccc24)CC3)c1O,4,5,-6,38,·
Cc1cccc(CNc2ncnc3ccc(-c4ccc5c(c4)OCCO5)cc23)c1,9,-6,3,38*,i
O=C(Nc1ccc(Nc2cccnc2)cc1)c1c[nH]c2ccccc12,12,·,15,·,·
COc1ccc2c(c1)C1OCCC1C(c1ccco1)N2 (stereo not drawn),·,-19,·,·,·
CCOC(=O)[C@H]1[C@H]2COc3ccc(Br)cc3[C@@H]2N2C(=O)c3cc(OC)c(OC)cc3NC(=O)[C@@]12C,15,50*,0,-7,·
Cc1onc(-c2ccccc2)c1C(=O)NC(=S)NNC(=O)c1ccccc1O,2,60*,-4,-2,·
O=C(Nc1nnc(-c2cccs2)o1)c1cccc(Oc2ccccc2)c1,-11,53*,0,13,·
Cn1c(=O)c(-c2ccccc2N)nc2ccccc21,1,7,-6,-23,·
Cc1cc(=O)oc2cc(NC(=O)CN3C(=O)NC(C)(c4ccccc4)C3=O)ccc12 (stereo not drawn),0,5,-7,58*,+
Cc1ccc2[nH]c(=O)c(C3=NN(C(=O)CCC(=O)O)C(c4cccs4)C3)c(-c3ccccc3)c2c1 (stereo not drawn),0,4,-5,43*,i
Cc1ccc(CCNC(=O)c2ccc3nc4ccc(Cl)cc4c(=O)n3c2)cc1,-4,-6,3,26,·
OC1CCN(c2c3c(nc4cc(-c5ccc(Cl)cc5)nn24)CCC3)CC1,5,39,-2,40*,i
Cc1ccc(C(=O)N/C(=C\c2cccs2)c2nc3ccccc3[nH]2)cc1,-2,-5,-5,45*,·
COc1cc(-c2cc(NC(C)=O)c3ncc(-c4cc(OC)c(OC)c(OC)c4)n3c2)cc(OC)c1OC,13,66*,-6,·,·
COc1ccc(C2CC(=O)C(c3ccc(Cl)cc3)=CN2Cc2ccccc2)cc1 (stereo not drawn),-4,·,9,·,·
Cc1cc(OCC(=O)NCc2cccnc2)c2c(C)c(C)c(=O)oc2c1,-2,2,3,·,·
